Source: ChEMBL document CHEMBL4673272, “Discovery of cyclic sulfonamide derivatives as potent inhibitors of SARS-CoV-2” (Bioorg Med Chem Lett, 2021)

Experiments:
SARS-CoV-2 = experiment: Antiviral activity against SARS-CoV-2 betaCoV/KOR/KCDC03/2020 infected in African green monkey Vero cells assessed as inhibition of virus-induced cytopathic effect measured after 24 hrs by immunofluorescence assay; type: functional, organism-based; conditions: Severe acute respiratory syndrome coronavirus 2, betaCoV/KOR/KCDC03/2020, Vero
[1] = Cytotoxicity against African green monkey Vero cells infected with SARS-CoV-2 betaCoV/KOR/KCDC03/2020 assessed as reduction in cell viability measured after 72 hrs by CellTiter-Glo Luminescent Cell Viability Assay; type: cell-based; conditions: chlorocebus sabaeus
[2] = Selectivity index, ratio of CC50 for African green monkey Vero cells infected with SARS-CoV-2 betaCoV/KOR/KCDC03/2020 to IC50 for SARS-CoV-2 betaCoV/KOR/KCDC03/2020
[3] = Cmax in rat at 5 mg/kg, iv or 10 mg/kg, po; type: ADME, organism-based; design: dose 10 mg/kg; conditions: in vivo
Summary of the method: (§1)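 Rats, n = 3, were dosed at 5 mg/kg IV and 10 mg/kg PO. Cmax, T1/2, clearance and oral bioavailability (F) were derived from these two dosing routes.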

[4] = Half life in rat at 5 mg/kg, iv or 10 mg/kg, po; type: ADME, organism-based; conditions: in vivo; summary of the method: as §1
[5] = Clearance in rat at 5 mg/kg, iv or 10 mg/kg, po; type: ADME, organism-based; conditions: in vivo; summary of the method: as §1
[6] = Oral bioavailability in rat at 10 mg/kg; type: ADME, organism-based; conditions: in vivo; summary of the method: as §1
hERG (KCNH2) = hERG (KCNH2) (Homo sapiens, UniProt Q12809); experiment: Inhibition of human ERG at 10 uM relative to control
hERG (KCNH2), sequence (Q12809 whole entry): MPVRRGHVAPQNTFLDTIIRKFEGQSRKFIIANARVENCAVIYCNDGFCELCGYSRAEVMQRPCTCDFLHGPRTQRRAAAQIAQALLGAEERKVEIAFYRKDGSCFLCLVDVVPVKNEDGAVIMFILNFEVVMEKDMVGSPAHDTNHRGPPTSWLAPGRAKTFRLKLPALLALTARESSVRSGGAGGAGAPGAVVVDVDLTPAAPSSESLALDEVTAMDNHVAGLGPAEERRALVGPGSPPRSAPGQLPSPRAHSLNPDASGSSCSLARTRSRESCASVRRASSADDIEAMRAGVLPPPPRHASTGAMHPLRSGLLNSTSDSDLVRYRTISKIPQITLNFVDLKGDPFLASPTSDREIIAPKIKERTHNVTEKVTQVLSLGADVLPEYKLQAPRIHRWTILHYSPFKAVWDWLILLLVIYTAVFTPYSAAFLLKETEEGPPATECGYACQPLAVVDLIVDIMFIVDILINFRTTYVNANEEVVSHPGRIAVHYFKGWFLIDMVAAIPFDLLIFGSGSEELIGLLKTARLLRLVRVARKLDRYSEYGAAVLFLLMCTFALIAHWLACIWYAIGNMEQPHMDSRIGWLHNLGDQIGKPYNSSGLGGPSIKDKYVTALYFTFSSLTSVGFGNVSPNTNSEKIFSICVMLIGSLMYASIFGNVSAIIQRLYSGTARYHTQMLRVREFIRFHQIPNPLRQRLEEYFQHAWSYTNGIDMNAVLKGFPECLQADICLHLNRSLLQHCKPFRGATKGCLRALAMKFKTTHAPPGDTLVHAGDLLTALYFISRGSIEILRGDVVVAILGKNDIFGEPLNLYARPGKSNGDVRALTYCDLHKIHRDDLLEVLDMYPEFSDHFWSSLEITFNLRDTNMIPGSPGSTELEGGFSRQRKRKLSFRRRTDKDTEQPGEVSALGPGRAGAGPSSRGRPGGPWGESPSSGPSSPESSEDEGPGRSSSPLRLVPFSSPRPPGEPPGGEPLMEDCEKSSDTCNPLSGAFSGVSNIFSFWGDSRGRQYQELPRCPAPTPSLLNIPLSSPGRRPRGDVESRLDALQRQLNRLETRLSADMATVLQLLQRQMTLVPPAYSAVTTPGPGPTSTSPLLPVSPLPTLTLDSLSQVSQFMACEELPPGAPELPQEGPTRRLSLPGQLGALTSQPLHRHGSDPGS

[7] = Metabolic stability in human microsomes assessed as parent compound remaining incubated for 30 mins; type: ADME, Microsome; conditions: read-out: Stabilty
[8] = Metabolic stability in monkey microsomes assessed as parent compound remaining incubated for 30 mins; type: ADME, Macaca mulatta, Microsome; conditions: rhesus monkey, read-out: Stabilty
Vero = experiment: Cytotoxicity against African green monkey Vero cells; type: cell-based; conditions: chlorocebus sabaeus
Summary of the method: (§2)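 Cell-line panel used for cytotoxicity: Vero, African green monkey kidney; HFL-1, human embryonic lung; L929 (NCTC clone 929), mouse fibroblast; NIH 3T3, mouse embryonic fibroblast; CHO-K1, Chinese hamster ovary. Values given in μM.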

HFL1 = experiment: Cytotoxicity against human HFL-1 cells; type: cell-based; summary of the method: as §2
L929 = experiment: Cytotoxicity against mouse L929 cells; type: cell-based; summary of the method: as §2
CHO-K1 = experiment: Cytotoxicity against CHO-K1 cells; type: cell-based, Cricetulus griseus; conditions: chinese hamster; summary of the method: as §2
NIH3T3 = experiment: Cytotoxicity against mouse NIH/3T3 cells; type: cell-based; summary of the method: as §2

Row | SMILES | IC50 (SARS-CoV-2) | CC50 at 72 h [1] | Ratio CC50/IC50 [2] | other results
1 | O=C(CN1C(C(=O)c2ccc(F)cc2)=C(O)c2ccccc2S1(=O)=O)Nc1cccc(F)c1 | 15.3 µM | > 25 µM |  | 
2 | O=C(CN1C(C(=O)c2ccc(F)c(Cl)c2)=C(O)c2ccc(F)cc2S1(=O)=O)Nc1cccc(OC(F)(F)F)c1 | 3.1 µM | > 25 µM | 8.9 | 
3 | COc1ccc(C(=O)C2=C(O)c3ccccc3S(=O)(=O)N2CC(=O)Nc2ccc(C(F)(F)F)cc2)cc1 | 8.6 µM | > 25 µM | 2.5 | 
4 | O=C(CN1C(C(=O)c2cccc(Cl)c2)=C(O)c2ccccc2S1(=O)=O)Nc1ccc(C(F)(F)F)cc1 | 4.1 µM | > 25 µM | 5.8 | 
5 | O=C(/C=C/N1C(C(=O)c2ccc(F)c(Cl)c2)=C(O)c2ccccc2S1(=O)=O)Nc1cccc(OC(F)(F)F)c1 | 6.6 µM | > 25 µM | 3.6 | 
6 | CNc1ccc2c(c1)S(=O)(=O)N(CC(=O)Nc1ccc(C(F)(F)F)cc1)C(C(=O)c1ccc(F)c(Cl)c1)=C2O | 13.8 µM | > 25 µM | 1.3 | 
7 | N#Cc1ccc(C(=O)C2=C(O)c3ccccc3S(=O)(=O)N2CC(=O)Nc2ccc(C(F)(F)F)cc2)cc1 | 9.3 µM | > 25 µM | 1.4 | 
8 | COc1ccc(C(=O)C2=C(O)c3ccccc3S(=O)(=O)N2CC(=O)Nc2cccc(OC(F)(F)F)c2)cc1 | 11.6 µM | > 25 µM | 2 | 
9 | N#Cc1cccc(C(=O)C2=C(O)c3ccccc3S(=O)(=O)N2CC(=O)Nc2cccc(OC(F)(F)F)c2)c1 | 14.3 µM | > 25 µM | 1.6 | 
10 | O=C(CN1C(C(=O)c2ccc(F)cc2)=C(O)c2ccccc2S1(=O)=O)Nc1ccc(C(F)(F)F)cc1 | 5.3 µM | > 25 µM | 4.7 | 
11 | O=C(CN1C(C(=O)c2ccc(F)cc2)=C(O)c2ccccc2S1(=O)=O)Nc1ccccc1 | > 25 µM | > 25 µM | 1 | 
12 | O=C(CN1C(C(=O)c2ccc(F)c(Cl)c2)=C(O)c2ccc(F)cc2S1(=O)=O)Nc1cccc(Cl)c1 | 2.2 µM | > 25 µM | 12.1 | 
13 | O=C(CN1C(C(=O)c2ccccc2)=C(O)c2ccccc2S1(=O)=O)Nc1cccc(OC(F)(F)F)c1 | 11.5 µM | > 25 µM | 2.1 | 
14 | N#Cc1cccc(C(=O)C2=C(O)c3ccccc3S(=O)(=O)N2CC(=O)c2ccc(F)c(Cl)c2)c1 | > 25 µM | > 25 µM | 1 | 
15 | O=C(CN1C(C(=O)c2ccc(F)c(Cl)c2)=C(O)c2ccccc2S1(=O)=O)Nc1ccc(C(F)(F)F)cc1 | 2.5 µM | > 25 µM | 11.1 | 
16 | O=C(CN1C(C(=O)c2ccc(F)c(Cl)c2)=C(O)c2ccc(F)cc2S1(=O)=O)Nc1ccc(C(F)(F)F)cc1 | 0.88 µM | > 25 µM | 30.7 | Cmax [3]: 14330 ng/mL; t1/2 [4]: 18.5 h; CL [5]: 0.67 mL/min/kg; F [6]: 77%; inhibition at 10 µM (hERG (KCNH2)): < 1%; remaining at 0.5 h [7]: 93%; remaining at 0.5 h [8]: 61%; Activity (Vero): 42.1 µM; Activity (HFL1): 44.2 µM; Activity (L929): 31.4 µM; Activity (CHO-K1): 10.6 µM; Activity (NIH3T3): 68 µM
17 | N#Cc1ccc(C(=O)C2=C(O)c3ccccc3S(=O)(=O)N2CC(=O)Nc2cccc(OC(F)(F)F)c2)cc1 | 14.3 µM | > 25 µM | 1.6 | 
18 | O=C(CN1C(C(=O)c2ccc(F)cc2)=C(O)c2ccccc2S1(=O)=O)Nc1cccc(OC(F)(F)F)c1 | 8.9 µM | > 25 µM | 2.7 | 

Row | SMILES | IC50 (SARS-CoV-2) | CC50 at 72 h [1] | Ratio CC50/IC50 [2] | other results
19 | CC(C)C(=O)C1=C(O)c2ccccc2S(=O)(=O)N1CC(=O)Nc1ccc(C(F)(F)F)cc1 | 7.3 µM | > 25 µM | 3 | 
20 | N#Cc1cccc(C(=O)C2=C(O)c3ccccc3S(=O)(=O)N2CC(=O)Nc2ccc(C(F)(F)F)cc2)c1 | 10.7 µM | > 25 µM | 1.5 | 
21 | O=C(CN1C(C(=O)c2ccccc2)=C(O)c2ccccc2S1(=O)=O)NC1CCCCC1 | > 25 µM | > 25 µM | 1 | 
22 | N#Cc1ccc(C(=O)C2=C(O)c3ccccc3S(=O)(=O)N2CC(=O)c2ccc(F)c(Cl)c2)cc1 | > 25 µM | > 25 µM | 1 | 
23 | O=C(CN1C(C(=O)c2ccc(Cl)cc2)=C(O)c2ccccc2S1(=O)=O)Nc1ccc(C(F)(F)F)cc1 | 4 µM | > 25 µM | 6 | 
24 | CC(C)C(=O)C1=C(O)c2ccccc2S(=O)(=O)N1CC(=O)Nc1cccc(OC(F)(F)F)c1 | 10.8 µM | > 25 µM | 1.9 | 
25 | CCNC(=O)CN1C(C(=O)c2ccccc2)=C(O)c2ccccc2S1(=O)=O | > 25 µM | > 25 µM | 1 | 
26 | O=C(CN1C(C(=O)c2cccc(F)c2)=C(O)c2ccccc2S1(=O)=O)Nc1ccc(C(F)(F)F)cc1 | 7 µM | > 25 µM | 3.2 | 
27 | O=C(CN1C(C(=O)c2ccc(Cl)cc2)=C(O)c2ccccc2S1(=O)=O)Nc1cccc(OC(F)(F)F)c1 | 8.5 µM | > 25 µM | 2.9 | 
28 | O=C(CN1C(C(=O)c2ccc(F)c(Cl)c2)=C(O)c2ccccc2S1(=O)=O)Nc1cccc(OC(F)(F)F)c1 | 9.2 µM | > 25 µM | 2.8 | 
29 | O=C(O)/C=C/N1C(C(=O)c2ccc(F)c(Cl)c2)=C(O)c2ccccc2S1(=O)=O | > 25 µM | > 25 µM | 1 | 
30 | O=C(CN1C(C(=O)c2cccc(F)c2)=C(O)c2ccccc2S1(=O)=O)Nc1cccc(OC(F)(F)F)c1 | 10.1 µM | > 25 µM | 2.3 | 
31 | CN1CCN(c2ccc3c(c2)S(=O)(=O)N(CC(=O)Nc2ccc(C(F)(F)F)cc2)C(C(=O)c2ccc(F)c(Cl)c2)=C3O)CC1 | 14 µM | > 25 µM | 1.6 | 
32 | O=C(CN1C(C(=O)c2ccc(F)cc2)=C(O)c2ccccc2S1(=O)=O)Nc1ccccc1Cl | > 25 µM | > 25 µM | 1 | 
33 | O=C(CN1C(C(=O)c2cccc(Cl)c2)=C(O)c2ccccc2S1(=O)=O)Nc1cccc(OC(F)(F)F)c1 | 11.9 µM | > 25 µM | 2.1 | 
34 | O=C(C1=C(O)c2ccccc2S(=O)(=O)N1Cc1ccccc1)c1ccccc1 | > 25 µM | > 25 µM | 1 | 
35 | CCN(CC)CCCC(C)Nc1ccnc2cc(Cl)ccc12 (centres undefined) [CHLOROQUINE] | 8 µM | > 25 µM | 3.1 | 
36 | CCC(CC)COC(=O)[C@H](C)N[P@](=O)(OC[C@H]1O[C@@](C#N)(c2ccc3c(N)ncnn23)[C@H](O)[C@@H]1O)Oc1ccccc1 [REMDESIVIR] | 7.01 µM | > 25 µM | 3.6 | 
